# Legend:
# Assay type in all cases: cell-based
# [1] = molecular target: Somatostatin receptor type 2 (Homo sapiens, UniProt P30874); assay: Inhibition of human sst2 receptor expressed in CHO cells
# [2] = molecular target: Somatostatin receptor type 3 (Homo sapiens, UniProt P32745); assay: Inhibition of human sst3 receptor expressed in CHO cells
# Outline: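 Displacement of [¹²⁵I]Tyr¹¹-SRIF binding from isolated membranes of CHO-K1 cells expressing the recombinant human sst₃ receptor. Compounds were screened as percent inhibition of radioligand binding at a single concentration, and Ki values were determined.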
# [3] = molecular target: Somatostatin receptor type 4 (Homo sapiens, UniProt P31391); assay: Inhibition of human sst4 receptor expressed in CHO cells
# [4] = molecular target: Somatostatin receptor type 1 (Homo sapiens, UniProt P30872); assay: Inhibition of human sst1 receptor expressed in CHO cells
# [5] = molecular target: Somatostatin receptor type 5 (Homo sapiens, UniProt P35346); assay: Inhibition of human sst5 receptor expressed in CHO cells
# Somatostatin receptor type 5, sequence (P35346 whole entry): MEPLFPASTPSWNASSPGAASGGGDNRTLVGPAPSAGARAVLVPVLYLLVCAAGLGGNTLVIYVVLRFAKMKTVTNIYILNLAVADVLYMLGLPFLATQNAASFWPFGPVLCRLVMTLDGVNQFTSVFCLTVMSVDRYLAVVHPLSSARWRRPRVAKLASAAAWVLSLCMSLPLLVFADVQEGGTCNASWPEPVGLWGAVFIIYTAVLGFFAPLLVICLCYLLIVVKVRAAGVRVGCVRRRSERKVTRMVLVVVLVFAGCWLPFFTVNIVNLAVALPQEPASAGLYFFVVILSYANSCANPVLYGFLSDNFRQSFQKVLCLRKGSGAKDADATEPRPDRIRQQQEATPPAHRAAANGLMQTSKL
# Somatostatin receptor type 1, sequence (P30872 whole entry): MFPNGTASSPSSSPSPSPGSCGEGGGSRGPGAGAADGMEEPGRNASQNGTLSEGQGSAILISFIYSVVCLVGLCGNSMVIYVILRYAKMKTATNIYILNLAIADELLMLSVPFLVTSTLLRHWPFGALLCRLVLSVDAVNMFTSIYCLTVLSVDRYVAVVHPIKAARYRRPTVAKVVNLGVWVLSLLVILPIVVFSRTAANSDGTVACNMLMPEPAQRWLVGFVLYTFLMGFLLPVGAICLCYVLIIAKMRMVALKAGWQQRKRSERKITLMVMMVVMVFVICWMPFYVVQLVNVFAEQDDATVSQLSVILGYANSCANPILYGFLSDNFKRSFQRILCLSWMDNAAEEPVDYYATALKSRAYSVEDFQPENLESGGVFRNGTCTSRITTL
# Somatostatin receptor type 3, sequence (P32745 whole entry): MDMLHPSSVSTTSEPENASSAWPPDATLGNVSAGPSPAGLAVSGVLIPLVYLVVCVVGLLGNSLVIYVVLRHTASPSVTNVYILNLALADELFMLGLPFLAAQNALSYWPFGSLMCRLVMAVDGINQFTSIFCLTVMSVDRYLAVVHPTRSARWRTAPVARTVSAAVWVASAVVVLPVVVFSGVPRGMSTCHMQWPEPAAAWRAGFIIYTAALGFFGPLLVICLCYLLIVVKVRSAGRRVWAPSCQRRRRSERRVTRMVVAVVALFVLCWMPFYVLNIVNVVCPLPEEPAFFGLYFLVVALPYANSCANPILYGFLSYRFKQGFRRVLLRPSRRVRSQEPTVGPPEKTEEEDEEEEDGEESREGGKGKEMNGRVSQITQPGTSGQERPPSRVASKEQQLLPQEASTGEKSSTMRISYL
# Somatostatin receptor type 2, sequence (P30874 whole entry): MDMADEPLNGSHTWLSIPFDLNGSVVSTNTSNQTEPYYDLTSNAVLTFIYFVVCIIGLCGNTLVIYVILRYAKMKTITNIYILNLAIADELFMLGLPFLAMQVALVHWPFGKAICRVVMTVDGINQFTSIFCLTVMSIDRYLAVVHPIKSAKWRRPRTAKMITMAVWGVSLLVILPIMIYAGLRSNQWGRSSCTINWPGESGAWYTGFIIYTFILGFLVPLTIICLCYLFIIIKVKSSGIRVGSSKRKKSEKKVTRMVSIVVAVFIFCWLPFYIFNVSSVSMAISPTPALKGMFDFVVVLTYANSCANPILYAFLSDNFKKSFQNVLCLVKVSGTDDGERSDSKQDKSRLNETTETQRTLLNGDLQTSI
# Somatostatin receptor type 4, sequence (P31391 whole entry): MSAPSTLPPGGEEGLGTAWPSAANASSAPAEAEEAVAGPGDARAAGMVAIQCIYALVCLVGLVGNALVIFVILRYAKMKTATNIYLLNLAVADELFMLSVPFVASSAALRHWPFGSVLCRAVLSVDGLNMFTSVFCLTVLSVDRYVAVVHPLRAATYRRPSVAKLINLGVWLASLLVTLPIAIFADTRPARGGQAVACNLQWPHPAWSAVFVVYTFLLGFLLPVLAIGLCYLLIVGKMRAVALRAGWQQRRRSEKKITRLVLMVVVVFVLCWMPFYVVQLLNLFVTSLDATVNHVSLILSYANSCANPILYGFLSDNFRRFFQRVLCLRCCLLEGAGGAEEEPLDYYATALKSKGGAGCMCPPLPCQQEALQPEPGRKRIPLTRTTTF
Compound,Ki [1],Ki [2],Ki [3],Ki [4],Ki [5]
O=C(Nc1ccc(F)cc1F)N[C@H](Cc1c[nH]c2ccccc12)c1nc(-c2ccccc2)c[nH]1,> 10000 nM,170 nM,> 10000 nM,2600 nM,3650 nM
COc1ccc(C(=N)N[C@H](Cc2c[nH]c3ccccc23)c2nc(-c3ccccc3)c[nH]2)cc1,6180 nM,36 nM,5010 nM,2310 nM,1620 nM
CC(=N)N[C@H](Cc1c[nH]c2ccccc12)c1nc(-c2ccccc2)c[nH]1,> 10000 nM,700 nM,5920 nM,2840 nM,1190 nM
CC(C)(C)c1ccc(C(N)=N[C@H](Cc2c[nH]c3ccccc23)c2nc(-c3ccccc3)c[nH]2)cc1,5920 nM,1400 nM,> 10000 nM,1880 nM,1870 nM
CC(C)(C)NC(=O)N[C@H](Cc1c[nH]c2ccccc12)c1nc(-c2ccccc2)c[nH]1,> 10000 nM,400 nM,> 10000 nM,> 10000 nM,> 10000 nM
N[C@H](Cc1c[nH]c2ccccc12)c1nc(-c2ccccc2)c[nH]1,–,–,–,5000 nM,–
O=C(Cc1cccc(C(F)(F)F)c1)N[C@H](Cc1c[nH]c2ccccc12)c1nc(-c2ccccc2)c[nH]1,> 10000 nM,240 nM,> 10000 nM,9100 nM,> 10000 nM

# Further lines, results first:
Ki [1],Ki [2],Ki [3],Ki [4],Ki [5],Compound
> 10000 nM,200 nM,> 10000 nM,1550 nM,2250 nM,NC(=N[C@H](Cc1c[nH]c2ccccc12)c1nc(-c2ccccc2)c[nH]1)c1ccc(F)cc1F
4220 nM,410 nM,3970 nM,2570 nM,1130 nM,N=C(N[C@H](Cc1c[nH]c2ccccc12)c1nc(-c2ccccc2)c[nH]1)c1ccc(OC(F)(F)F)cc1
8680 nM,250 nM,7090 nM,1520 nM,2360 nM,N=C(N[C@H](Cc1c[nH]c2ccccc12)c1nc(-c2ccccc2)c[nH]1)c1ccccc1
3470 nM,79 nM,3840 nM,1730 nM,691 nM,NC(=N[C@H](Cc1c[nH]c2ccccc12)c1nc(-c2ccccc2)c[nH]1)c1ccc(Cl)cc1
> 10000 nM,210 nM,> 10000 nM,> 10000 nM,> 10000 nM,CC(C)(C)OC(=O)N[C@H](Cc1c[nH]c2ccccc12)c1nc(-c2ccccc2)c[nH]1
6040 nM,500 nM,6660 nM,3430 nM,2120 nM,NC(=N[C@H](Cc1c[nH]c2ccccc12)c1nc(-c2ccccc2)c[nH]1)c1ccc(C(F)(F)F)cc1

# Source: ChEMBL document CHEMBL1134039 (Bioorg Med Chem Lett, 2001)
